What was measured:
Bone [1] = test: Biodistribution in Sprague-Dawley rat bone at 1.48 to 2.22 MBq, iv measured at 60 mins by gamma counting analysis; format: ADME, organism-based, Bone element; conditions: in vivo, 1 h
Procedure, shortened: (§1)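 Male Sprague-Dawley rats (250 - 400 g), tail-vein injection of 1.48 - 2.22 MBq radiotracer under 2.5% isoflurane in oxygen; n=4 per time point, euthanized at 5, 30 and 60 min p.i. Brain regions obtained by gross dissection; peripheral tissues collected. Samples weighed, gamma-counted against a diluted-injectate standard; %ID/g calculated.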

Rattus norvegicus [2] = test: Biodistribution in Sprague-Dawley rat fat tissue at 1.48 to 2.22 MBq, iv measured at 60 mins by gamma counting analysis; format: ADME, organism-based, Adipose tissue; conditions: in vivo, 1 h; procedure, shortened: as §1
Muscle tissue [3] = test: Biodistribution in Sprague-Dawley rat muscle at 1.48 to 2.22 MBq, iv measured at 5 mins by gamma counting analysis; format: ADME, organism-based; conditions: in vivo; procedure, shortened: as §1
Plasma = test: Retention time of the compound in cynomolgus monkey plasma at 185 to 259 MBq, iv by HPLC analysis; format: ADME, organism-based, Macaca fascicularis
Procedure, shortened: (§2)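 Arterial blood (~1.5 mL) drawn at 2, 15, 30, 60 and 90 min p.i. into heparinized syringes, then centrifuged to plasma. Plasma deproteinated with 2 parts ice-cold methanol. Extract run on C-18 HPLC, MeCN/0.1 M ammonium formate pH 4.5, 0.9 mL/min, UV 254 nm. 1-min fractions over 16 min were well-counted and decay-corrected; parent percentage taken from recovered activity.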

Rattus norvegicus [4] = test: Biodistribution in Sprague-Dawley rat fat tissue at 1.48 to 2.22 MBq, iv measured at 30 mins by gamma counting analysis; format: ADME, organism-based, Adipose tissue; conditions: in vivo, 0.5 h; procedure, shortened: as §1
Brain [5] = test: Biodistribution in Sprague-Dawley rat brain at 1.48 to 2.22 MBq, iv measured at 30 mins by gamma counting analysis; format: ADME, organism-based; conditions: in vivo, 0.5 h; procedure, shortened: as §1
Nucleic Acid [6] = test: Ratio of drug level in striatum to cortex in Sprague-Dawley rat at 1.48 to 2.22 MBq, iv measured at 5 to 30 mins by gamma counting analysis; format: ADME, organism-based; conditions: in vivo
Procedure, shortened: (§3)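 Striatum, cerebellum and cortex obtained by gross dissection from Sprague-Dawley rats (250 - 400 g, n=4 per time point) after tail-vein injection of 1.48 - 2.22 MBq under isoflurane anesthesia. Tissues weighed and gamma-counted with an injectate standard to give %ID/g; ratios taken from striatal versus non-target uptake.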

Nucleic Acid [7] = test: Ratio of drug level in striatum to frontal in cynomolgus monkey at 185 to 259 MBq, iv measured at 40 mins by micro PET image analysis; format: ADME, organism-based, Macaca fascicularis; conditions: in vivo
Procedure, shortened: (§4)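 Adult male cynomolgus macaques (~4–6 kg), three independent PET studies per tracer on a microPET Focus 220. Animals fasted 12 h and anesthetized with ketamine (10 mg/kg) plus glycopyrrolate (0.13 mg/kg) i.m. A 10 min positioning transmission scan and a 45 min attenuation transmission scan were run, then a 3 h dynamic emission scan after venous tracer injection. Regional TACs came from ROIs, expressed as SUV (body weight, injected dose).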

Nucleic Acid [8] = test: Ratio of drug level in striatum to cerebellum in cynomolgus monkey at 185 to 259 MBq, iv measured at 40 mins by micro PET image analysis; format: ADME, organism-based, Macaca fascicularis; conditions: in vivo; procedure, shortened: as §4
Liver [9] = test: Biodistribution in Sprague-Dawley rat liver at 1.48 to 2.22 MBq, iv measured at 5 mins by gamma counting analysis; format: ADME, organism-based; conditions: in vivo; procedure, shortened: as §1
[10] = Metabolic stability in cynomolgus monkey plasma assessed as compound remaining at 185 to 259 MBq, iv measured at 30 mins by HPLC analysis; format: ADME, organism-based, Macaca fascicularis; conditions: read-out: Stability; procedure, shortened: as §2
Bone [11] = test: Biodistribution in Sprague-Dawley rat bone at 1.48 to 2.22 MBq, iv measured at 30 mins by gamma counting analysis; format: ADME, organism-based, Bone element; conditions: in vivo, 0.5 h; procedure, shortened: as §1
Liver [12] = test: Biodistribution in Sprague-Dawley rat liver at 1.48 to 2.22 MBq, iv measured at 30 mins by gamma counting analysis; format: ADME, organism-based; conditions: in vivo, 0.5 h; procedure, shortened: as §1
Striatum = test: Biodistribution in Sprague-Dawley rat striatum at 1.48 to 2.22 MBq, iv measured at 30 mins by gamma counting analysis; format: ADME, organism-based; conditions: in vivo, 0.5 h; procedure, shortened: as §1
Rattus norvegicus [13] = test: Biodistribution in Sprague-Dawley rat fat tissue at 1.48 to 2.22 MBq, iv measured at 5 mins by gamma counting analysis; format: ADME, organism-based, Adipose tissue; conditions: in vivo; procedure, shortened: as §1
Bone [14] = test: Biodistribution in Sprague-Dawley rat bone at 1.48 to 2.22 MBq, iv measured at 5 mins by gamma counting analysis; format: ADME, organism-based, Bone element; conditions: in vivo; procedure, shortened: as §1
[15] = Metabolic stability in cynomolgus monkey plasma assessed as compound remaining at 185 to 259 MBq, iv measured at 60 mins by HPLC analysis; format: ADME, organism-based, Macaca fascicularis; conditions: read-out: Stability; procedure, shortened: as §2
Muscle tissue [16] = test: Biodistribution in Sprague-Dawley rat muscle at 1.48 to 2.22 MBq, iv measured at 30 mins by gamma counting analysis; format: ADME, organism-based; conditions: in vivo, 0.5 h; procedure, shortened: as §1
Kidney [17] = test: Biodistribution in Sprague-Dawley rat kidney at 1.48 to 2.22 MBq, iv measured at 5 mins by gamma counting analysis; format: ADME, organism-based; conditions: in vivo; procedure, shortened: as §1
Caudate = test: Drug uptake in cynomolgus monkey caudate at 185 to 259 MBq, iv measured over 180 mins by micro PET image analysis; format: ADME, organism-based, Macaca fascicularis, Caudate nucleus; conditions: in vivo, 3 h
Procedure, shortened: (§5)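 Adult male cynomolgus macaques (~4–6 kg), three studies per tracer, fasted 12 h. Induction with ketamine 10 mg/kg plus glycopyrrolate 0.13 mg/kg i.m. Transmission scans of 10 min for positioning and 45 min for attenuation correction, then a 3 h dynamic microPET emission scan after venous injection of 185 - 259 MBq. ROI time-activity curves expressed as SUV (body weight and injected dose).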

[18] = Metabolic stability in cynomolgus monkey plasma assessed as compound remaining at 185 to 259 MBq, iv measured at 90 mins by HPLC analysis; format: ADME, organism-based, Macaca fascicularis; conditions: read-out: Stability; procedure, shortened: as §2
Nucleic Acid [19] = test: Ratio of drug level in striatum to white matter in cynomolgus monkey at 185 to 259 MBq, iv measured at 40 mins by micro PET image analysis; format: ADME, organism-based, Macaca fascicularis; conditions: in vivo; procedure, shortened: as §4
[20] = Ratio of drug level in striatum to cerebellum in Sprague-Dawley rat at 1.48 to 2.22 MBq, iv measured at 5 to 30 mins by gamma counting analysis; format: ADME, organism-based; conditions: in vivo; procedure, shortened: as §3
Muscle tissue [21] = test: Biodistribution in Sprague-Dawley rat muscle at 1.48 to 2.22 MBq, iv measured at 60 mins by gamma counting analysis; format: ADME, organism-based; conditions: in vivo, 1 h; procedure, shortened: as §1
[22] = Metabolic stability in cynomolgus monkey plasma assessed as compound remaining at 185 to 259 MBq, iv measured at 15 mins by HPLC analysis; format: ADME, organism-based, Macaca fascicularis; conditions: read-out: Stability; procedure, shortened: as §2
Putamen = test: Drug uptake in cynomolgus monkey putamen at 185 to 259 MBq, iv measured over 180 mins by micro PET image analysis; format: ADME, organism-based, Macaca fascicularis; conditions: in vivo, 3 h; procedure, shortened: as §5
Liver [23] = test: Biodistribution in Sprague-Dawley rat liver at 1.48 to 2.22 MBq, iv measured at 60 mins by gamma counting analysis; format: ADME, organism-based; conditions: in vivo, 1 h; procedure, shortened: as §1
Kidney [24] = test: Biodistribution in Sprague-Dawley rat kidney at 1.48 to 2.22 MBq, iv measured at 30 mins by gamma counting analysis; format: ADME, organism-based; conditions: in vivo, 0.5 h; procedure, shortened: as §1
Blood [25] = test: Biodistribution in Sprague-Dawley rat blood at 1.48 to 2.22 MBq, iv measured at 30 mins by gamma counting analysis; format: ADME, organism-based; conditions: in vivo, 0.5 h; procedure, shortened: as §1
Brain [26] = test: Biodistribution in Sprague-Dawley rat brain at 1.48 to 2.22 MBq, iv measured at 5 mins by gamma counting analysis; format: ADME, organism-based; conditions: in vivo; procedure, shortened: as §1
Nucleic Acid [27] = test: Ratio of drug level in striatum to occipital in cynomolgus monkey at 185 to 259 MBq, iv measured at 40 mins by micro PET image analysis; format: ADME, organism-based, Macaca fascicularis; conditions: in vivo; procedure, shortened: as §4
[28] = Metabolic stability in cynomolgus monkey plasma assessed as compound remaining at 185 to 259 MBq, iv measured at 2 mins by HPLC analysis; format: ADME, organism-based, Macaca fascicularis; conditions: read-out: Stability; procedure, shortened: as §2
Nucleic Acid [29] = test: Ratio of drug level in striatum to temporal region in cynomolgus monkey at 185 to 259 MBq, iv measured at 40 mins by micro PET image analysis; format: ADME, organism-based, Macaca fascicularis; conditions: in vivo; procedure, shortened: as §4
Nucleic Acid [30] = test: Ratio of drug level in striatum to hippocampus in cynomolgus monkey at 185 to 259 MBq, iv measured at 40 mins by micro PET image analysis; format: ADME, organism-based, Macaca fascicularis; conditions: in vivo; procedure, shortened: as §4
Brain [31] = test: Biodistribution in Sprague-Dawley rat brain at 1.48 to 2.22 MBq, iv measured at 60 mins by gamma counting analysis; format: ADME, organism-based; conditions: in vivo, 1 h; procedure, shortened: as §1
Kidney [32] = test: Biodistribution in Sprague-Dawley rat kidney at 1.48 to 2.22 MBq, iv measured at 60 mins by gamma counting analysis; format: ADME, organism-based; conditions: in vivo, 1 h; procedure, shortened: as §1
Nucleic Acid [33] = test: Ratio of drug level in striatum to midbrain region in cynomolgus monkey at 185 to 259 MBq, iv measured at 40 mins by micro PET image analysis; format: ADME, organism-based, Macaca fascicularis, Brain; conditions: in vivo; procedure, shortened: as §4
Blood [34] = test: Biodistribution in Sprague-Dawley rat blood at 1.48 to 2.22 MBq, iv measured at 5 mins by gamma counting analysis; format: ADME, organism-based; conditions: in vivo; procedure, shortened: as §1
Blood [35] = test: Biodistribution in Sprague-Dawley rat blood at 1.48 to 2.22 MBq, iv measured at 60 mins by gamma counting analysis; format: ADME, organism-based; conditions: in vivo, 1 h; procedure, shortened: as §1

SMILES | Drug uptake (Bone [1]) [% ID/g] | Drug uptake (Rattus norvegicus [2]) [% ID/g] | Drug uptake (Muscle tissue [3]) [% ID/g] | Drug uptake (Rattus norvegicus [4]) [% ID/g] | Drug uptake (Brain [5]) [% ID/g] | Ratio (Nucleic Acid [6]) | Drug uptake (Liver [9]) [% ID/g] | Drug uptake (Bone [11]) [% ID/g] | Drug uptake (Liver [12]) [% ID/g] | Drug uptake (Striatum) | Drug uptake (Rattus norvegicus [13]) [% ID/g] | Drug uptake (Bone [14]) [% ID/g] | Drug uptake (Muscle tissue [16]) [% ID/g] | Drug uptake (Kidney [17]) [% ID/g] | Ratio [20] | Drug uptake (Muscle tissue [21]) [% ID/g] | Drug uptake (Liver [23]) [% ID/g] | Drug uptake (Kidney [24]) [% ID/g] | Drug uptake (Blood [25]) [% ID/g] | Drug uptake (Brain [26]) [% ID/g] | further results
Cn1cc(-c2ccncc2)c(-c2ccc(OCc3cc(OCC[18F])c4ccccc4n3)cc2)n1 | 0.142 | 0.259 | 0.247 | 0.302 | 0.078 | > 2 | 6.88 | 0.091 | 6.98 | Active | 0.213 | 0.189 | 0.134 | 2.2 | > 2 | 0.132 | 3.29 | 1.055 | 0.226 | 0.118 | Retention_time (Plasma): 10.5 min; Ratio (Nucleic Acid [7]): > 3; Ratio (Nucleic Acid [8]): > 3; remaining at 0.5 h [10]: 90%; remaining at 1 h [15]: 75%; Drug uptake (Caudate): Active; remaining at 1.5 h [18]: 57%; Ratio (Nucleic Acid [19]): > 3; remaining at 0.25 h [22]: 93%; Drug uptake (Putamen): Active; Ratio (Nucleic Acid [27]): > 3; remaining at 2 min [28]: 98%; Ratio (Nucleic Acid [29]): > 3; Ratio (Nucleic Acid [30]): > 3; Drug uptake (Brain [31]): 0.101 % ID/g; Drug uptake (Kidney [32]): 0.765 % ID/g; Ratio (Nucleic Acid [33]): > 3; Drug uptake (Blood [34]): 0.362 % ID/g; Drug uptake (Blood [35]): 0.215 % ID/g
Cn1cc(-c2ccncc2)c(-c2ccc(OCc3cc(CCC[18F])c4ccccc4n3)cc2)n1 | 2.037 | 0.368 | 0.223 | 0.491 | 0.046 | > 2 | 9.99 | 1.418 | 5.67 | Active | 0.22 | 0.222 | 0.178 | 2.471 | > 2 | 0.103 | 6.79 | 1.364 | 0.345 | 0.114 | Drug uptake (Brain [31]): 0.026 % ID/g; Drug uptake (Kidney [32]): 1.216 % ID/g; Drug uptake (Blood [34]): 0.459 % ID/g; Drug uptake (Blood [35]): 0.345 % ID/g

— ChEMBL document CHEMBL3627597, “Synthesis of Fluorine-Containing Phosphodiesterase 10A (PDE10A) Inhibitors and the In Vivo Evaluation of F-18 Labeled PDE10A PET Tracers in Rodent and Nonhuman Primate” (J Med Chem, 2015)
